Results collected from several papers.
Compare with care: the assays were run in different laboratories.
Target: Rhodopsin kinase GRK1 (GRK1, Homo sapiens, UniProt Q15835)
Sequence (Q15835 1-563, as in one of the studies): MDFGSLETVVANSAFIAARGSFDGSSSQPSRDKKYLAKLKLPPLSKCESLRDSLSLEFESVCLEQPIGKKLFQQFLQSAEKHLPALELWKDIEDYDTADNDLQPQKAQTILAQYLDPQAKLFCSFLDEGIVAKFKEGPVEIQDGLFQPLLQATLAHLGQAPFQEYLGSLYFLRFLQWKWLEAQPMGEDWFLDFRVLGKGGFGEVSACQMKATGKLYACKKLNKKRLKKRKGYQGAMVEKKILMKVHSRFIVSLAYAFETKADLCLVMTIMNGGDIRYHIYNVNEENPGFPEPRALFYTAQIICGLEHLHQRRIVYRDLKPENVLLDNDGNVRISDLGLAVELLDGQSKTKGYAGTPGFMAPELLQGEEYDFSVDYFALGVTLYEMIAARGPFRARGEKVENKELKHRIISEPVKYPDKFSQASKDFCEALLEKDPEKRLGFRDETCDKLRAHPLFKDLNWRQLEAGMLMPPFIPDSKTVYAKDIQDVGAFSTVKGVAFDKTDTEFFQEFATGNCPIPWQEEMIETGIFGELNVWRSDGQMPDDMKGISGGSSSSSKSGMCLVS

Structure (SMILES) | test | conditions | remaining binding [%]
Cn1cc(Cl)c2c(Oc3c(F)cc(Nc4cc(Cl)nc(N)n4)cc3F)ccnc21 | cell-free assay, competition with immobilised ligand | 0.1 µM | 92
CNC(=O)[C@@H]1CC[C@@H](n2c(-c3ccc4cnccc4c3)nc3ccc(C(=O)NCc4cccc(C(N)=O)c4)cc32)C1 | binding, competition with immobilised ligand | 1 µM | 67
C[C@@H]1CCN(c2nccc(-c3cnn4ncccc34)n2)C1 | binding | 1 µM | 77
COc1cnc(Nc2cccc(S(N)(=O)=O)c2)nc1N1CCN(c2ccccc2)CC1 | binding, competition with immobilised ligand | 1 µM | 99
O=C(Nc1c[nH]nc1C(=O)NC1CCNCC1)c1cc(F)cc(F)c1 | binding, competition with immobilised ligand | 1 µM | 83
CCC(=O)N[C@@H]1CC[C@H](C(=O)N(C)c2ccc(-c3nc4ccccc4o3)cc2)C1 | cell-free assay, competition with immobilised ligand | 1 µM | 76
Nc1ncc2c(n1)-c1c([nH]c3ccc(C#CC4CC4)cc13)CCCC2 | binding, competition with immobilised ligand | 1 µM | 90
c1cncc(-c2cccc(Nc3nccc(NC4CCCCC4)n3)c2)c1 | binding, competition with immobilised ligand | 10 µM | 44
CC1CCCN1c1nccc(-c2cnn3ncccc23)n1 (stereo not shown) | binding | 1 µM | 82
Cc1cnc(Nc2ccc(C(=O)N3CCC(N4CCCC4)CC3)cc2)nc1-c1cc2ccccc2s1 | binding, competition with immobilised ligand | 1 µM | 64
CS(=O)(=O)NCC[C@H](NC(=O)c1cncc2c1cnn2-c1ccc(F)cc1)c1ccnc(S(C)(=O)=O)c1 | cell-free assay, competition with immobilised ligand | 1 µM | 100
COc1ccnn2ncc(-c3ccnc(N(C)C)n3)c12 | binding | 1 µM | 82
C[C@@]1(Cc2ccc(C#N)cc2)C(=O)N(c2cc(Cl)cc(Cl)c2)c2ncc(C(=O)NC3(c4nc(C5CCC5)no4)CC3)n21 | cell-free assay, competition with immobilised ligand | 1 µM | 100
CN(C)c1nccc(-c2cnn3ncccc23)n1 | binding | 1 µM | 79
C[C@@H](c1ccc(-n2cnc3c(N)ncnc32)cc1)N1CCc2nn(C)c(Cc3ccccc3)c2C1=O | binding, competition with immobilised ligand | 0.1 µM | 76
CN([C@@H]1CCc2c(CC(=O)O)c3cc(S(C)(=O)=O)ccc3n2C1)S(=O)(=O)c1ccc(F)cc1 | cell-free assay, competition with immobilised ligand | 1 µM | 70
FC(F)(F)Oc1cccc(-c2cnc3ccc(-c4ccncc4)nn23)c1 | cell-free assay, competition with immobilised ligand | 5 µM | 38
N[C@H]1CCN(c2nccc(-c3cnn4ncccc34)n2)C1 | binding | 1 µM | 100
O=C(NCCCN1CCOCC1)c1ccc(Nc2ncc(Cl)c(-c3ccc(Cl)s3)n2)cc1 | binding, competition with immobilised ligand | 1 µM | 100
